# Assay results: ChEMBL document CHEMBL1133633, “Anti-Helicobacter pylori agents. 4. 2-(Substituted guanidino)-4-phenylthiazoles and some structurally rigid derivatives” (2000)
# How the values were obtained:
# [1] = tested on: Helicobacter pylori; test: The lowest drug concentration that inhibited macroscopic colonial growth against Helicobacter pylori; Value ranges from 12.5-100; assay type: functional
# Summary of the method: (§1)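 Agar dilution. Strains were precultured 3 days at 37 °C on Brucella agar with 3% horse serum and 2% starch, then suspended in buffered saline to McFarland No. 1. A 10²-fold dilution was spotted by multipoint replicator onto Brucella agar with 7% lysed horse blood carrying serial 2-fold drug dilutions. Plates were incubated 3 days at 37 °C under 10% CO₂. MIC is the lowest concentration preventing macroscopic colonial growth. Mean and range come from 10 strains: 8001, 8003, 8004, 8007, 8008, 8009, 8011, 9005, FP1530 and FP1532.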
# [2] = tested on: Helicobacter pylori; test: Determined the lowest drug concentration that inhibited macroscopic colonial growth against Helicobacter pylori.; assay type: functional; summary of the method: as §1
# [3] = tested on: Helicobacter pylori; test: The lowest drug concentration that inhibited macroscopic colonial growth against Helicobacter pylori;value ranges from 6.25-50; assay type: functional; summary of the method: as §1
# [4] = tested on: Helicobacter pylori; test: The lowest drug concentration that inhibited macroscopic colonial growth against Helicobacter pylori; Value ranges from 6.25-50; assay type: functional; summary of the method: as §1
# [5] = tested on: Helicobacter pylori; test: The lowest drug concentration that inhibited macroscopic colonial growth against Helicobacter pylori; value ranges from 3.13-50; assay type: functional; summary of the method: as §1
# [6] = tested on: Helicobacter pylori; test: The lowest drug concentration that inhibited macroscopic colonial growth against Helicobacter pylori.; assay type: functional; summary of the method: as §1
# [7] = species on record: Cavia porcellus; test: Inhibition of histamine stimulated chronotropic response in isolated guinea pig right atrium (1x 10e-6 g/mL); assay type: functional, Cardiac atrium
# Summary of the method: (§2)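 Guinea pig right atrial strip, under 0.3-0.6 g initial tension in Tyrode solution at 30 °C, gassed with 95% O₂-5% CO₂; beating rate recorded by transducer. Histamine hydrochloride (1 × 10^-6 g/mL) raised rate. Test compound (1 × 10^-6 g/mL) was added 30 min after histamine washout. Percent inhibition compares histamine-induced rate increases before and 30 min after dosing.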
# [8] = tested on: Helicobacter pylori; test: The lowest drug concentration that inhibited macroscopic colonial growth against Helicobacter pylori; value ranges from 0.2-0.78; assay type: functional; summary of the method: as §1
# [9] = tested on: Rattus norvegicus; test: Inhibition of histamine stimulated gastric acid secretion in lumen perfused stomach of anesthetized rat (1 mg/kg iv); assay type: functional
# Summary of the method: (§3)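 Male Sprague-Dawley rats (~250 g), fasted 24 h, anesthetized with urethane 1.25 g/kg ip. The opened stomach was lumen-perfused with saline, and the perfusate was titrated with 25 mM NaOH by autotitrator. Inhibition of histamine-stimulated acid output was measured after 1 mg/kg iv dosing; n = 2.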
# [10] = species on record: Cavia porcellus; test: Inhibition of histamine stimulated chronotropic response in isolated guinea pig right atrium (1*10e-6 g/mL); assay type: functional, Cardiac atrium; summary of the method: as §2
# [11] = tested on: Rattus norvegicus; test: Inhibition of histamine stimulated gastric acid secretion in lumen perfused stomach of anesthetized rats (1 mg/kg iv); assay type: functional; summary of the method: as §3
# [12] = tested on: Helicobacter pylori; test: The lowest drug concentration that inhibited macroscopic colonial growth against Helicobacter pylori; value ranges from 0.0125-0.1; assay type: functional; summary of the method: as §1
# [13] = tested on: Bacteroides fragilis; test: Antimicrobial activity was measured against B. fragilis range; Value ranges from 0.39-0.78; assay type: functional
# [14] = tested on: Campylobacter jejuni; test: Antimicrobial activity was measured against Campylobacter jejuni organism; Value ranges from 0.78-100; assay type: functional
# [15] = tested on: Clostridioides difficile; test: Antimicrobial activity was measured against Clostridium difficile organism; Value ranges from 0.1-0.39; assay type: functional
# [16] = tested on: Clostridium perfringens; test: Antimicrobial activity was measured against Clostridium perfringens organism; Value ranges from 0.78-3.13; assay type: functional
# [17] = tested on: Neisseria gonorrhoeae; test: Antimicrobial activity was measured against Neisseria gonorrhoeae organism; assay type: functional
# [18] = tested on: Neisseria meningitidis; test: Antimicrobial activity was measured against Neisseria meningitidis organism.; assay type: functional
# [19] = tested on: Helicobacter pylori; test: The lowest drug concentration that inhibited macroscopic colonial growth against Helicobacter pylori; Value ranges from 1.56-25; assay type: functional; summary of the method: as §1
# [20] = tested on: Bacteroides fragilis; test: Antimicrobial activity was measured against Bacteroides fragilis organism.; assay type: functional
# [21] = tested on: Clostridium perfringens; test: Antimicrobial activity was measured against Clostridium perfringens organism.; assay type: functional
# [22] = tested on: Helicobacter pylori; test: The lowest drug concentration that inhibited macroscopic colonial growth against Helicobacter pylori; value ranges from 0.0030-0.05; assay type: functional; summary of the method: as §1
# [23] = tested on: Campylobacter jejuni; test: Antimicrobial activity was measured against Campylobacter jejuni organism. range is between is(12.5-50).; assay type: functional
# [24] = tested on: Clostridioides difficile; test: Antimicrobial activity was measured against Clostridium difficile organism.; assay type: functional
# [25] = tested on: Helicobacter pylori; test: The lowest drug concentration that inhibited macroscopic colonial growth against Helicobacter pylori; Value ranges from 3.13-12.5; assay type: functional; summary of the method: as §1
# [26] = tested on: Helicobacter pylori; test: The lowest drug concentration that inhibited macroscopic colonial growth against Helicobacter pylori; value ranges from 12.5-50; assay type: functional; summary of the method: as §1
smiles,measurement,setting,value
CC(=O)NCc1ccc2c(c1)-c1nc(N=C(N)N)sc1CCO2,MIC,[1],50 µg/mL
CC[C@H]1OC(=O)[C@H](C)[C@@H](O[C@H]2C[C@@](C)(OC)[C@@H](O)[C@H](C)O2)[C@H](C)[C@@H](O[C@@H]2O[C@H](C)C[C@H](N(C)C)[C@H]2O)[C@](C)(OC)C[C@@H](C)C(=O)[C@H](C)[C@@H](O)[C@]1(C)O [CLARITHROMYCIN],MIC,[2],0.057 µg/mL
CC(=O)NCc1cccc(-c2csc(NC(=N)NCCc3c[nH]cn3)n2)c1,MIC,[3],27 µg/mL
CCCC/N=C(\N)Nc1nc2c(s1)CSc1ccc(CNC(C)=O)cc1-2,MIC,[4],22 µg/mL
CC(=O)NCc1cccc(-c2csc(NC(=N)NCCNC(=O)c3ccccc3)n2)c1,MIC,[5],23 µg/mL
CC(=O)Nc1ccc2c(c1)-c1nc(N=C(N)N)sc1CS2,MIC,[6],> 100 µg/mL
CC(=O)Nc1ccc2c(c1)-c1nc(N=C(N)N)sc1CCO2,MIC,[6],> 100 µg/mL
CC(=O)NCc1cccc(-c2csc(NC(=N)NCCCc3ccccc3)n2)c1,Inhibition,[7],35%
same,MIC,[8],0.39 µg/mL
same,Inhibition,[9],57%
CC(=O)NCc1cccc(-c2csc(NC(=N)Nc3ccccc3)n2)c1,Inhibition,[10],23%
same,MIC,[8],0.52 µg/mL
same,Inhibition,[11],24%
CC(=O)NCc1cccc(-c2csc(NC(=N)NCCc3ccccc3)n2)c1,Inhibition,[10],65%
same,Inhibition,[11],59%
same,MIC,[12],0.037 µg/mL
CC(=O)NCc1cccc2c1OCCc1sc(N=C(N)N)nc1-2,MIC,[6],> 100 µg/mL
Cc1ncc([N+](=O)[O-])n1CCO [METRONIDAZOLE],MIC,[13],0.59 µg/mL
same,MIC,[14],30 µg/mL
same,MIC,[15],0.2 µg/mL
same,MIC,[16],1.75 µg/mL
same,MIC,[17],> 100 µg/mL
same,MIC,[18],> 100 µg/mL
same,MIC,[19],5.4 µg/mL
COc1ccccc1CC/N=C(\N)Nc1nc(-c2cccc(CNC(C)=O)c2)cs1,MIC,[20],> 100 µg/mL
same,MIC,[21],> 100 µg/mL
same,Inhibition,[10],72%
same,MIC,[22],0.017 µg/mL
same,MIC,[17],> 100 µg/mL
same,MIC,[18],> 100 µg/mL
same,Inhibition,[11],58%
same,MIC,[23],20.5 µg/mL
same,MIC,[24],> 100 µg/mL
CCCC/N=C(\N)Nc1nc2c(s1)CCOc1ccc(CNC(C)=O)cc1-2,MIC,[25],7.7 µg/mL
CC(=O)NCc1cccc(-c2csc(NC(=N)NCCO)n2)c1,MIC,[4],20 µg/mL
CC/N=C(\N)Nc1nc(-c2cccc(CNC(C)=O)c2)cs1,MIC,[6],3.6 µg/mL
CCO/N=C(\N)Nc1nc(-c2cccc(CNC(C)=O)c2)cs1,MIC,[26],29 µg/mL
CC(=O)NCc1ccc(-c2csc(N=C(N)N)n2)cc1,MIC,[6],> 100 µg/mL
